# ChEMBL document CHEMBL1126796, “2-(Alkylamino)nicotinic acid and analogs. Potent angiotensin II antagonists” (J Med Chem, 1993)
# Key:
# [1] = target: T1, Type-1 angiotensin II receptor (Oryctolagus cuniculus, UniProt P34976); assay: Antagonistic ability of angiotensin II to contract rabbit aorta; type: functional, tissue-based; conditions: read-out: pA2 (converted)
# T1 sequence (P34976 whole entry): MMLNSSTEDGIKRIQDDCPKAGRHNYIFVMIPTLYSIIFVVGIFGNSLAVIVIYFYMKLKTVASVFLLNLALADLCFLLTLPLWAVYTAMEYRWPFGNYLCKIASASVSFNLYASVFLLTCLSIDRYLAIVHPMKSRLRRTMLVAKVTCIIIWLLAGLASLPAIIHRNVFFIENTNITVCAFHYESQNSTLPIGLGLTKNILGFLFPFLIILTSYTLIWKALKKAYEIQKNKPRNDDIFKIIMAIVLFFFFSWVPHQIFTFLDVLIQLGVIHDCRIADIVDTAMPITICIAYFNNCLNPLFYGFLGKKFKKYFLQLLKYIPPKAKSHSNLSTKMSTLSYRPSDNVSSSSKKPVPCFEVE
# In short: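 Angiotensin II contraction of rabbit aortic rings. Full pA2 from several drug concentrations by Schild plot (log drug concentration vs log(EC50 ratio-1)); EC50 ratio is the angiotensin II EC50 with drug over that without drug.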
# [2] = Cmax value after oral dose of […]; type: ADME, organism-based; conditions: in vivo
# [3] = Volume of distribution of central compartment (dose+ plasma concentration at time zero) after intravenous dose of 3.87 mg/kg; type: ADME, organism-based; design: dose 3.87 mg/kg, route intravenous; conditions: read-out: VI
# In short: (§1)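 Jugular-vein slow iv bolus (normal saline, 1 mL/kg) in male Sprague-Dawley-derived rats. Plasma was sampled via the tail vein at 0.1–24 h and measured by reverse-phase HPLC after liquid-liquid extraction. Central volume was taken as dose divided by plasma concentration at time zero. Terminal-phase volume was derived from clearance and the plasma elimination rate constant.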
# [4] = Bioavailability after oral dose of […]; type: ADME, organism-based; conditions: eutheria, in vivo
# [5] = Area under curve after oral dose of […]; type: ADME, organism-based; conditions: in vivo
# [6] = Cmax value after oral dose of 3.87 mg/kg; type: ADME, organism-based; design: dose 3.87 mg/kg, route oral; conditions: in vivo
# In short: (§2)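 Male Sprague-Dawley-derived rats were dosed with compound in normal saline (1 mL/kg), by gavage or as a slow IV bolus into the jugular vein. Heparinized tail-vein blood was taken at 0.25-24 h, extracted liquid-liquid and assayed by reverse-phase HPLC. Cmax is the observed peak concentration and AUC is mean (SEM). F compares oral with IV AUC, corrected for dose and assuming dose proportionality.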
# [7] = Tmax value after oral dose of 10 mg/kg; type: ADME, organism-based; design: dose 10 mg/kg, route oral; conditions: in vivo
# In short: (§3)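 Male Sprague-Dawley-derived rats. Compound was given in normal saline at 1 mL/kg, either as a slow iv bolus into the jugular vein or orally by gavage. Plasma underwent liquid-liquid extraction and reverse-phase HPLC. Terminal elimination half-life and time of observed peak concentration were taken from the profiles.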
# [8] = tested on: Rattus norvegicus; assay: % decrease in blood pressure after 4 hours in male rats at a dose of 3 mg/kg by using Renal artery hypertensive model; type: functional
# In short: (§4)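 Male Sprague-Dawley rats (300-350 g) were made hypertensive by renal artery ligation and used on day 6 or 7 after ligation. Arterial pressure was measured from an indwelling femoral artery catheter, with blood pressure and heart rate recorded on line. Read-out is % decrease in blood pressure at 4 h, ±SEM, with number of rats.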
# [9] = Area under curve after oral dose of 3.87 mg/kg; type: ADME, organism-based; design: dose 3.87 mg/kg, route oral; conditions: in vivo; in short: as §2
# [10] = Bioavailability after oral dose of 3.87 mg/kg; type: ADME, organism-based; conditions: eutheria, in vivo; in short: as §2
# [11] = Plasma clearance after intravenous dose of 3.87 mg/kg; type: ADME, organism-based; design: dose 3.87 mg/kg, route intravenous; conditions: read-out: Clp
# In short: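 Male Sprague-Dawley-derived rats received a slow iv bolus into the jugular vein of the compound in normal saline (1 mL/kg). Tail-vein heparinized blood was drawn from 0.1 to 24 h and assayed by reverse-phase HPLC after liquid-liquid extraction. Total plasma clearance was calculated as dose divided by AUC and reported as mean (SEM).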
# [12] = Area under curve after oral dose of 10 mg/kg; type: ADME, organism-based; design: dose 10 mg/kg, route oral; conditions: in vivo; in short: as §2
# [13] = Half-life period of compound after intravenous dose of 3.87 mg/kg; type: ADME, organism-based; design: dose 3.87 mg/kg, route intravenous; conditions: in vivo; in short: as §3
# [14] = Cmax value after oral dose of 10 mg/kg; type: ADME, organism-based; design: dose 10 mg/kg, route oral; conditions: in vivo; in short: as §2
# [15] = Tmax value after oral dose of […]; type: ADME, organism-based; conditions: in vivo
# [16] = tested on: Rattus norvegicus; assay: % decrease in blood pressure after 4 hours at a dose of 10 mg/kg in male rats by using Renal artery hypertensive model; type: functional; in short: as §4
# [17] = Tmax value after oral dose of 3.87 mg/kg; type: ADME, organism-based; design: dose 3.87 mg/kg, route oral; conditions: in vivo; in short: as §3
# [18] = tested on: Rattus norvegicus; assay: % decrease in blood pressure after 4 hours in male rats at a dose of 1 mg/kg by using Renal artery hypertensive model; type: functional; in short: as §4
# [19] = target: T2, Type-1 angiotensin II receptor A (Rattus norvegicus, UniProt P25095); assay: Binding affinity against angiotensin II receptor from rat liver
# T2 sequence (P25095 whole entry): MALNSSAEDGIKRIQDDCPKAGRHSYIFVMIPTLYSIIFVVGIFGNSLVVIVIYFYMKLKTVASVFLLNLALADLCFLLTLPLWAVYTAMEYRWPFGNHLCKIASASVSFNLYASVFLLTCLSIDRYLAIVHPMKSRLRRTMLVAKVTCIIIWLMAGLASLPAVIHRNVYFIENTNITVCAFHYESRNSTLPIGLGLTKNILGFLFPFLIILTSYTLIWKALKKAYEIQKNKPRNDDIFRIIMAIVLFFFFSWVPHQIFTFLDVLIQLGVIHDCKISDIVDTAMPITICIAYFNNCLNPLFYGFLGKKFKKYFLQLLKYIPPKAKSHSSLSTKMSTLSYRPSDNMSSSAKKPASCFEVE
# In short: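 Rat liver membranes were incubated with [125I]-saralasin to measure angiotensin II type 1 receptor binding. Nonspecific binding was defined with 1 µM angiotensin.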
# [20] = Bioavailability after oral dose of 10 mg/kg; type: ADME, organism-based; conditions: eutheria, in vivo; in short: as §2
# [21] = Volume of distribution of the terminal phase (CLp+ plasma elimination rate constant) after intravenous dose of 3.87 mg/kg; type: ADME, organism-based; design: dose 3.87 mg/kg, route intravenous; conditions: read-out: Vbeta; in short: as §1
smiles,measurement,setting,value
CCc1cc(OCc2ccc(-c3ccccc3-c3nn[nH]n3)cc2)c2nc(OC(C)C)ccc2n1,Kb,[1],0.1 nM
CCCCN(Cc1ccc(-c2ccccc2-c2nn[nH]n2)cc1)c1ncncc1C(=O)O.Cl,Cmax,[2],1470 ng/mL
same,Vd,[3],0.08 L/kg
same,bioavailability,[4],4.8%
same,AUC,[5],6.65 µg/h/mL
same,Cmax,[6],510 ng/mL
same,Tmax,[7],0.9 h
same,Decrease in blood pressure,[8],18%
same,AUC,[9],2.38 µg/h/mL
same,bioavailability,[10],10.3%
same,clearance,[11],0.85 mL/min
same,AUC,[12],2.83 µg/h/mL
same,half-life,[13],1.5 h
same,Cmax,[14],840 ng/mL
same,Tmax,[15],1.1 h
same,Decrease in blood pressure,[16],41%
same,Tmax,[17],1.3 h
same,Decrease in blood pressure,[18],10%
same,Ki,[19],1.77 nM
same,bioavailability,[20],4.8%
same,Vd,[21],0.42 L/kg
